Columns and labels:
[1] = Cellular content after 4 hr incubation with compound under aerobic condition at 37 C.; format: functional; details: Cricetulus griseus
How it was run: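 Aerobic V79 Chinese hamster cells exposed to 10^-4 M extracellular drug for 4 h at 37 °C, then washed with PBS. Cell content measured by HPLC with an acetonitrile gradient, 50–75% over 10 min with 390 nm detection or 30–50% with 340 nm detection depending on compound. Reported as fmol per cell; about 0.1 fmol/cell corresponds to equilibration with the extracellular space.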

[2] = Binding of fluorescence moiety to hypoxic cells measured in flow cytometry assay at conc of 10e-4 M.; format: functional, Cricetulus griseus
How it was run: (§1)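 V79 379A Chinese hamster cells (suspension culture, MEM with 7.5% fetal calf serum) incubated at 37 °C with 10^-4 M drug under aerobic or hypoxic gassing (air or N2, each + 5% CO2); DMSO final ≤1%. Flow cytometry after 6 h: excitation 365 nm, emission >390 or 410 nm; naphthalimides excited 458 nm, emission 510–560 nm. Mean fluorescence, arbitrary units, normalized for PMT gain and laser power.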

[3] = Binding of fluorescence moiety to oxic cells measured in flow cytometry assay at conc of 10e-4 M.; format: functional, Cricetulus griseus; how it was run: as §1

SMILES	Uptake [1]	Fluorescence Intensity [2]	Fluorescence Intensity [3]
Nc1ccc2c3c(cccc13)C(=O)N(CCCn1ccnc1[N+](=O)[O-])C2=O	98 fmol/cell	335	17
COc1ccc2cc(Cn3ccnc3[N+](=O)[O-])c(=O)oc2c1	–	203	85
Br.COc1ccc2c(CSCCN)cc(=O)oc2c1	–	77	19
CC(=O)Nc1ccc2c3c(cccc13)C(=O)N(CCCn1ccnc1[N+](=O)[O-])C2=O	0.04 fmol/cell	37	12
Nc1ccc2c3c(cccc13)C(=O)N(CCCCCCCCCn1ccnc1[N+](=O)[O-])C2=O	105 fmol/cell	263	78
COc1cc2nc(N3CCN(CC(O)Cn4ccnc4[N+](=O)[O-])CC3)nc(N)c2cc1OC (centres undefined)	–	85	39
COc1cc2cc(Cn3ccnc3[N+](=O)[O-])c(=O)oc2cc1OC	–	1149	238
O=C(CNCCCN(CCO)CCO)Nc1ccc2c3c(cccc13)C(=O)N(CCCn1ccnc1[N+](=O)[O-])C2=O	< 0.005 fmol/cell	24	13
COc1ccc2c(Cn3ccnc3[N+](=O)[O-])cc(=O)oc2c1	–	361	24
Nc1ccc2c3c(cccc13)C(=O)N(CCCCCn1ccnc1[N+](=O)[O-])C2=O	93 fmol/cell	235	42
COc1ccc2cc(C(=O)NCCN(CCO)CC(O)Cn3ccnc3[N+](=O)[O-])c(=O)oc2c1 (centres undefined)	–	412	24
COc1cc2oc(=O)cc(Cn3ccnc3[N+](=O)[O-])c2cc1OC	–	1461	64

— ChEMBL document CHEMBL1125931, “Fluorescent markers for hypoxic cells: a study of nitroaromatic compounds, with fluorescent heterocyclic side chains, that undergo bioreductive binding” (J Med Chem, 1991)
